From ChEMBL document CHEMBL4014298, “Discovery of a series of 8-(1-phenylpyrrolidin-2-yl)-6-carboxamide-2-morpholino-4H-chromen-4-one as PI3Kβ/δ inhibitors for the treatment of PTEN-deficient tumours” (Bioorg Med Chem Lett, 2017)

How the values were obtained:
[1] = Intrinsic clearance in human hepatocytes assessed per million cells; format: ADME, cell-based, Hepatocyte; settings: read-out: CLH
[2] = biological target: T1, Phosphatidylinositol 4,5-bisphosphate 3-kinase catalytic subunit beta isoform (Homo sapiens, UniProt P42338); assay: Inhibition of PI3Kbeta in PTEN-deficient human MDA-MB-468 cells assessed as decrease in AKT phosphorylation at Ser473 measured after 2 hrs
[3] = Lipophilicity, log D of the compound at pH 7.4; settings: buffer
[4] = Inhibition of PI3Kalpha mutant in human BT474 cells assessed as decrease in AKT phosphorylation at Thr308 after 2 hrs; format: cell-based; settings: BT-474, 2 h
[5] = AUC in mouse at 30 umol/kg, po; format: ADME; settings: in vivo
[6] = Apparent permeability across apical to basolateral side in human Caco2 cells; settings: Caco-2
[7] = biological target: T1, Phosphatidylinositol 4,5-bisphosphate 3-kinase catalytic subunit beta isoform; assay: Inhibition of recombinant human PI3Kbeta using PIP2 as substrate preincubated for 20 mins followed by substrate addition measured after 80 mins in presence of ATP by Kinase Glo luminescence assay
[8] = species: Homo sapiens; assay: Selectivity ratio of IC50 for PI3Kalpha mutant in human BT474 cells to IC50 for PI3Kbeta in PTEN-deficient human MDA-MB-468 cells; format: cell-based
Outline: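 Ratio of two cellular IC50s. PI3Kα IC50 is from inhibition of AKT Thr308 phosphorylation in PIK3CA-mutant human breast ductal carcinoma BT474 cells. PI3Kβ IC50 is from inhibition of AKT Ser473 phosphorylation in PTEN-null breast adenocarcinoma MDA-MB-468 cells.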

[9] = biological target: T2, Phosphatidylinositol 4,5-bisphosphate 3-kinase catalytic subunit delta isoform (Homo sapiens, UniProt O00329); assay: Inhibition of recombinant human PI3Kdelta using PIP2 as substrate preincubated for 20 mins followed by substrate addition measured after 80 mins in presence of ATP by Kinase Glo luminescence assay
T2 sequence (O00329 whole entry): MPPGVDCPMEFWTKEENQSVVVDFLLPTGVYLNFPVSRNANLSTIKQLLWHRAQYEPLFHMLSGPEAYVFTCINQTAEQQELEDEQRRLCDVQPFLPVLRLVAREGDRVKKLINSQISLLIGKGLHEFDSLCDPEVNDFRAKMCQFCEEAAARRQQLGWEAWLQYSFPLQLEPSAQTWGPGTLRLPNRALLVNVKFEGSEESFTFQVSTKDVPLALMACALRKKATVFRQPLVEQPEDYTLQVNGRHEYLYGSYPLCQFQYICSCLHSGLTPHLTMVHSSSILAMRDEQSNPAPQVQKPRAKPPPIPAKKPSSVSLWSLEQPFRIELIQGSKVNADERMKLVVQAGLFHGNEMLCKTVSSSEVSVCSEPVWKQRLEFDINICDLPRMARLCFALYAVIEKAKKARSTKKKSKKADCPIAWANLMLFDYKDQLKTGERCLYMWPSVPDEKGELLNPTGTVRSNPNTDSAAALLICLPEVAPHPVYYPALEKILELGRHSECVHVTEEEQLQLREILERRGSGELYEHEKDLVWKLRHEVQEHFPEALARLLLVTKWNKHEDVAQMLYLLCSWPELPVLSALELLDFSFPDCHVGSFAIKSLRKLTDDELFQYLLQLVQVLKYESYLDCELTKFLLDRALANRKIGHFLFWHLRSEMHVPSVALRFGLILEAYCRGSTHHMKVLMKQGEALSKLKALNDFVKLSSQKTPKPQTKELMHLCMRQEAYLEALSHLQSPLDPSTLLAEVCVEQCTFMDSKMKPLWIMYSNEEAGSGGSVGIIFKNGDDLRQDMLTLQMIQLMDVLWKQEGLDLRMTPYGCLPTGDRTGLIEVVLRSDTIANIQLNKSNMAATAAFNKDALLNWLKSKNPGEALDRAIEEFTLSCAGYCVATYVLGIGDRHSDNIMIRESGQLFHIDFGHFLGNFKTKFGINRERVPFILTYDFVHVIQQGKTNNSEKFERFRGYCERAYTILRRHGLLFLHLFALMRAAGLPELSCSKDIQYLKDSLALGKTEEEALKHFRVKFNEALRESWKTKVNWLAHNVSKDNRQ

[10] = biological target: Phosphatidylinositol 4,5-bisphosphate 3-kinase catalytic subunit gamma isoform (Homo sapiens, UniProt P48736); assay: Inhibition of recombinant human PI3Kgamma using PIP2 as substrate preincubated for 20 mins followed by substrate addition measured after 80 mins in presence of ATP by Kinase Glo luminescence assay
Outline: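 Enzyme IC50 against PI3Kγ, single determination (n=1).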

[11] = biological target: Phosphatidylinositol 4,5-bisphosphate 3-kinase catalytic subunit alpha isoform (Homo sapiens, UniProt P42336); assay: Inhibition of recombinant human PI3Kalpha using PIP2 as substrate preincubated for 20 mins followed by substrate addition measured after 80 mins in presence of ATP by Kinase Glo luminescence assay
[12] = Fraction unbound in human plasma; format: ADME, cell-free
Outline: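 Plasma protein binding in mouse, dog or human plasma, reported as fraction unbound (%).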

[13] = Oral bioavailability in mouse blood at 30 umol/kg; format: ADME, organism-based
[14] = Volume of distribution at steady state in mouse blood at 5 umol/kg, iv or 30 umol/kg, po; format: ADME, organism-based; settings: read-out: Vdss
[15] = Intrinsic clearance in mouse hepatocytes assessed per million cells; format: ADME, cell-based, Hepatocyte; settings: read-out: CLH
Outline: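 Intrinsic clearance measured in mouse or dog hepatocytes, expressed as CL_int in […].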

[16] = Clearance in mouse blood at 5 umol/kg, iv or 30 umol/kg, po; format: ADME, organism-based

T1 sequence (P42338 whole entry, canonical isoform): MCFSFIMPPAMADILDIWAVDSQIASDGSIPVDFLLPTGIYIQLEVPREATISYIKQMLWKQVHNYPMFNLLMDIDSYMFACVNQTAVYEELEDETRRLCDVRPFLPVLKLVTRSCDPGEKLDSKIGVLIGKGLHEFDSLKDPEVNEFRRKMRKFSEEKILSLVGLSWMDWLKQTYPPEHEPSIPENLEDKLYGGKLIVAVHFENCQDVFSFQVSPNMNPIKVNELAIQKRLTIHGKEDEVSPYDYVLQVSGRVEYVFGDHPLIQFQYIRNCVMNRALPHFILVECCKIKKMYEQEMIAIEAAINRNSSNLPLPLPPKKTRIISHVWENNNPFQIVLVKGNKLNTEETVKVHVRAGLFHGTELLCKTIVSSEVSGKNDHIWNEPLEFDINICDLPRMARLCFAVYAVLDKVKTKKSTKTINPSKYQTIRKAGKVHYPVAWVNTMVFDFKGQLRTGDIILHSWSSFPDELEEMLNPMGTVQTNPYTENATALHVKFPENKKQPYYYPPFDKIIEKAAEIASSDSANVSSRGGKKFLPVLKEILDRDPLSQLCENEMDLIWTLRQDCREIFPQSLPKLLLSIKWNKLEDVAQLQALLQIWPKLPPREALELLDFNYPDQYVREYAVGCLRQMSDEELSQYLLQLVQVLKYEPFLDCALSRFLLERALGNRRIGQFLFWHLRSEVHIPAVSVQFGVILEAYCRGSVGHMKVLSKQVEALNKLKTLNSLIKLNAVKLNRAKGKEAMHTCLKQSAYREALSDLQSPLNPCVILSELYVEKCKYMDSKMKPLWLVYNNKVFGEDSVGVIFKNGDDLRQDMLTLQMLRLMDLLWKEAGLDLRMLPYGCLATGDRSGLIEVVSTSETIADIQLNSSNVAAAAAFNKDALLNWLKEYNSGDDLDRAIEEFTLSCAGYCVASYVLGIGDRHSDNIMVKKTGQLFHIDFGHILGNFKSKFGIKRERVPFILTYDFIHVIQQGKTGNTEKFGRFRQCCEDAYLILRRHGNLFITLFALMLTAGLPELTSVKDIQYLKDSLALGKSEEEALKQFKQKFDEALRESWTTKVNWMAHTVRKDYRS
Sequence of Phosphatidylinositol 4,5-bisphosphate 3-kinase catalytic subunit alpha isoform (P42336 whole entry, canonical isoform): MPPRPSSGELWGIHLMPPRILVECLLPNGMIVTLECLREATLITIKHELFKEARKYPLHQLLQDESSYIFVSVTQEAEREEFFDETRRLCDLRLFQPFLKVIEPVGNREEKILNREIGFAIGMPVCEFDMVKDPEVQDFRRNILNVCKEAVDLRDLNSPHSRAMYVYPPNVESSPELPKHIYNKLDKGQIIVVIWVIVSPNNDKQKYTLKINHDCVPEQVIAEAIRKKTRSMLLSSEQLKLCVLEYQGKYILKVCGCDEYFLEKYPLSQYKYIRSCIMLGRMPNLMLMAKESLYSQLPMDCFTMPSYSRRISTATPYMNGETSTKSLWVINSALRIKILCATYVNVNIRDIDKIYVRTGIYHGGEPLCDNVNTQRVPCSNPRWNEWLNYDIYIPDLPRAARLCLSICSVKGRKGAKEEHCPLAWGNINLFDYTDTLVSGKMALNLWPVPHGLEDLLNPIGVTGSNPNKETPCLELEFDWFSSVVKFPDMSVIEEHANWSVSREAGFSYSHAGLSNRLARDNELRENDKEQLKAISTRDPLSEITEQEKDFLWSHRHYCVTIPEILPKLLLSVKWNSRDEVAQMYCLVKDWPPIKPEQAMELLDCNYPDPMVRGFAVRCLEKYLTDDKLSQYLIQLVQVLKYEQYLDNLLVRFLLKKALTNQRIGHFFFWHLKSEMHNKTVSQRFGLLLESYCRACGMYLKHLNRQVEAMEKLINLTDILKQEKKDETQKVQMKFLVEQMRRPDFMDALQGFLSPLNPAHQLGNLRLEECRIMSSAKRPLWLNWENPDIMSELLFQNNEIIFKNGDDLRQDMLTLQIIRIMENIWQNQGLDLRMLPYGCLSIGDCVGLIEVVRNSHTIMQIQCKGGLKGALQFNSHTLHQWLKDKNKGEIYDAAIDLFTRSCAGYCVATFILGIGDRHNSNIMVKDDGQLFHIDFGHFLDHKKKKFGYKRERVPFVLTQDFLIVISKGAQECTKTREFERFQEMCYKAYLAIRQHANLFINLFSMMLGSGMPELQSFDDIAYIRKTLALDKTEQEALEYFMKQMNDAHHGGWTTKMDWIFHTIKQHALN
Sequence of Phosphatidylinositol 4,5-bisphosphate 3-kinase catalytic subunit gamma isoform (P48736 whole entry, canonical isoform): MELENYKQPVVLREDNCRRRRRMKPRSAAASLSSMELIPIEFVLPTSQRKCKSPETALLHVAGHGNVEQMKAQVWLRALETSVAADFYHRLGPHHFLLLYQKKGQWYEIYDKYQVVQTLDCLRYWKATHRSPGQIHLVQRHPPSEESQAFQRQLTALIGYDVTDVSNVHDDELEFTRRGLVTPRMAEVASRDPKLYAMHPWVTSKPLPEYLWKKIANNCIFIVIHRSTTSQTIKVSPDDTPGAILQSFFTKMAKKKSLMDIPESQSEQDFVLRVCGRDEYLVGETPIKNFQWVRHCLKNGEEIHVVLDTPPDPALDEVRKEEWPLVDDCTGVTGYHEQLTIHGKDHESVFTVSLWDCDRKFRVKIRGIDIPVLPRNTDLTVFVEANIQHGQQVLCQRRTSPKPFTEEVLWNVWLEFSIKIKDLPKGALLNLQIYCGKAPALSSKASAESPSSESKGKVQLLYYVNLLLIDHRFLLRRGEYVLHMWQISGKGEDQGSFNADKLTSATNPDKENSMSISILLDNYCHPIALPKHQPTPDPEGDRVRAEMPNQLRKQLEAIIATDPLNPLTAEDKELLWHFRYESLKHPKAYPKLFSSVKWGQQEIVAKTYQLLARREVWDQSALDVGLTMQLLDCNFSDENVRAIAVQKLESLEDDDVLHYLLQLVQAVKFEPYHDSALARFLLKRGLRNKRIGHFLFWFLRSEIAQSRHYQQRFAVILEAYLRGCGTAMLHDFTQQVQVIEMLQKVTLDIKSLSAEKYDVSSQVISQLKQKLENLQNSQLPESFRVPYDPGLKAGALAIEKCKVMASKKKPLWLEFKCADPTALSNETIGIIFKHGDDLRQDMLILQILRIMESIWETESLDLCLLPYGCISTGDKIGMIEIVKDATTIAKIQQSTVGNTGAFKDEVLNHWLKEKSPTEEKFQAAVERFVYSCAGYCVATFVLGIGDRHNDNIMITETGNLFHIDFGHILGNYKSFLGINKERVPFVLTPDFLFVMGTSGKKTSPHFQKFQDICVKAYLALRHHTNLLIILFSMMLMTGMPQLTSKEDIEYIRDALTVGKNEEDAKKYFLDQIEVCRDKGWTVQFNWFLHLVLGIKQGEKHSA

O=C(c1cc(C2CCCN2c2cc(F)cc(F)c2)c2oc(N3CCOCC3)cc(=O)c2c1)N1CCC(O)CC1 (racemic)
hepatocyte CLint [1]: < 3 µL/min/1e6 cells | IC50 [2]: 3 nM | logD [3]: 2.3 | IC50 [4]: 630 nM

CN(CCO)C(=O)c1cc(C2CCCN2c2cc(F)cc(F)c2)c2oc(N3CCOCC3)cc(=O)c2c1 (racemic)
AUC [5]: 0.3 µM·h | Papp A→B [6]: 2.6 ×10⁻⁶ cm/s | hepatocyte CLint [1]: 4 µL/min/1e6 cells | IC50 [2]: 2 nM | logD [3]: 2 | IC50 [4]: 870 nM

CN(C)C(=O)c1cc(C2CCCN2c2cc(F)cc(F)c2)c2oc(N3CCOCC3)cc(=O)c2c1 (racemic)
AUC [5]: 2.4 µM·h | Papp A→B [6]: 33 ×10⁻⁶ cm/s | hepatocyte CLint [1]: 17 µL/min/1e6 cells | IC50 [2]: 1.2 nM | logD [3]: 2.7 | IC50 [4]: 150 nM

O=C(c1cc(C2CCCN2c2ccc(F)cc2)c2oc(N3CCOCC3)cc(=O)c2c1)N1CCOCC1 (single isomer, unassigned)
hepatocyte CLint [1]: 8 µL/min/1e6 cells | IC50 [2]: 4.5 nM | logD [3]: 2.2 | IC50 [4]: 1200 nM

CN(C)C(=O)c1cc([C@H]2CCCN2c2cccc(F)c2)c2oc(N3CCOCC3)cc(=O)c2c1
hepatocyte CLint [1]: 15 µL/min/1e6 cells | IC50 [2]: 1.2 nM | logD [3]: 2.5 | IC50 [4]: 91 nM

CN(C)C(=O)c1cc([C@H]2CCCN2c2ccc(F)cc2)c2oc(N3CCOCC3)cc(=O)c2c1
AUC [5]: 1 µM·h | IC50 [7]: 6.7 nM | hepatocyte CLint [1]: 14 µL/min/1e6 cells | Ratio IC50 [8]: 50 | IC50 [2]: 3.4 nM | IC50 [9]: 8.2 nM | IC50 [4]: 180 nM | IC50 [10]: 330 nM | IC50 [11]: 24 nM

O=C(c1cc([C@H]2CCCN2c2cccc(F)c2)c2oc(N3CCOCC3)cc(=O)c2c1)N1CCOCC1
AUC [5]: 1.7 µM·h | Papp A→B [6]: 14 ×10⁻⁶ cm/s | fraction unbound [12]: 0.11 | bioavailability [13]: 18% | IC50 [7]: 6.1 nM | hepatocyte CLint [1]: 6 µL/min/1e6 cells | Vd [14]: 0.9 L/kg | IC50 [2]: 2.8 nM | logD [3]: 2.2 | IC50 [9]: 5.1 nM | IC50 [4]: 300 nM | IC50 [10]: 340 nM | IC50 [11]: 19 nM | hepatocyte CLint [15]: 134 µL/min/1e6 cells | clearance [16]: 47 mL/min/kg

CN(C)C(=O)c1cc(C2CCCN2c2ccccc2)c2oc(N3CCOCC3)cc(=O)c2c1 (racemic)
AUC [5]: 6 µM·h | hepatocyte CLint [1]: 11 µL/min/1e6 cells | IC50 [4]: 480 nM

Cc1cc([C@@H](C)Nc2ccccc2)c2nc(N3CCOCC3)cc(=O)n2c1
logD [3]: 3.6

CN1CCN(C(=O)c2cc([C@H]3CCCN3c3cc(F)cc(F)c3)c3oc(N4CCOCC4)cc(=O)c3c2)CC1
Papp A→B [6]: 3.3 ×10⁻⁶ cm/s | hepatocyte CLint [1]: 11 µL/min/1e6 cells | IC50 [2]: 2.3 nM | logD [3]: 2.3 | IC50 [4]: 250 nM
